Assay [1] deals with MDA-MB-231. Nature of the assay: Antiproliferative activity against human MDA-MB-231 cells assessed as reduction in cell viability at 15 uM after 72 hrs by MTT assay relative to control. The class given is functional. In a few lines:
(§1)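 Human cancer lines from ATCC, cultured per supplier instructions; ~5000 cells/well seeded 24 h before treatment at 37 °C, CO2. Exposed to vehicle (0.5% DMSO) or serially diluted compound (0.1 to 15 or 20 µM) for 72 h at 37 °C. MTT 100 µg added, 4 h at 37 °C; formazan dissolved in DMSO, absorbance 570 nm. Percent inhibition vs vehicle wells; triplicate, mean ± SEM.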

The nature of assay [2]: Antiproliferative activity against human HCT116 cells assessed as reduction in cell viability at 15 uM after 72 hrs by MTT assay relative to control. The class given is functional, HCT-116. In a few lines:
as §1
In general terms: Tetrazolium assays rely on reduction of a dye to a coloured formazan, in cell work by metabolically active cells.

Assay [3] is described as follows: Binding affinity to c-myc G-quadruplex DNA (unknown origin) assessed as change in melting temperature at 50 uM by circular dichroism spectroscopic analysis. In a few lines: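 CD melting: c-MYC DNA 10 µM strand in 10 mM lithium cacodylate pH 7.2, 1 mM KCl, 99 mM LiCl. Annealed 95 °C 5 min, cooled slowly to room temperature, then 5 equiv ligand (50 µM) added and incubated overnight. Ellipticity at 263 nm, 20–95 °C at 1 °C/min. Sigmoidal Boltzmann fit; ΔTm = Tm(DNA+ligand) − Tm(DNA).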

Assay [4] can be described thus: Binding affinity to c-Kit1 G-quadruplex DNA (unknown origin) assessed as stabilization of preformed parallel topology up to 5 molar equivalents by circular dichroism spectroscopic analysis in absence of metal ion. In a few lines: (§2)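 CD titration of promoter quadruplex DNA (12.5 µM strand) in 50 mM Tris-HCl pH 7.2, no added monovalent cations. Ligand from 5 mM DMSO stock added stepwise by molar equivalents. Spectra 220–320 nm, 1 mm path, 25 °C, 100 nm/min, 2 s response, average of 3 scans. Ellipticity change at ~260 nm (positive) and ~240 nm (negative) followed.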
(In general: Circular dichroism is widely used to follow secondary structure.)

The nature of assay [5]: Binding affinity to c-myc G-quadruplex DNA (unknown origin) assessed as stabilization of preformed parallel topology at 1 to 6 molar equivalents by circular dichroism spectroscopic analysis in absence of metal ion. In a few lines:
as §2

The test system of assay [6] is A549. Description: Antiproliferative activity against human A549 cells at 0.1 to 20 uM after 72 hrs by MTT assay. In kind it is functional, cell-based. Summed up: as §1
Assay [7] concerns A-431. Description: Antiproliferative activity against human A431 cells assessed as reduction in cell viability at 15 uM after 72 hrs by MTT assay relative to control. The class given is functional, cell-based. Summed up:
as §1

For assay [8], the system named is HeLa. Description: Antiproliferative activity against human HeLa cells at 0.1 to 20 uM after 72 hrs by MTT assay. The class given is functional, cell-based. In a few lines:
as §1

Assay [9] relates to PC-3. Description: Antiproliferative activity against human PC3 cells at 0.1 to 20 uM after 72 hrs by MTT assay. The class given is functional, cell-based. Summed up:
as §1

Assay [10] can be described thus: Binding affinity to telomeric DNA (unknown origin) assessed as change in melting temperature at 50 uM by circular dichroism spectroscopic analysis in presence of K+ ion. Summed up: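 CD melting: telomeric DNA 10 µM in 10 mM lithium cacodylate pH 7.2 with 10 mM KCl, 90 mM LiCl, plus ligand. Ellipticity followed against temperature; ΔTm taken as Tm with ligand minus Tm of DNA alone.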

A short description of assay [11]: Binding affinity to c-Kit1 G-quadruplex DNA (unknown origin) assessed as change in melting temperature at 50 uM by circular dichroism spectroscopic analysis. Summed up: (§3)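 CD melting of 10 µM DNA strand in 10 mM lithium cacodylate pH 7.2 with 90 mM LiCl and 10 mM KCl (c-KIT1 and duplex). c-KIT1 annealed at 95 °C for 5 min, slowly cooled, then given 5 equiv ligand (50 µM) overnight. Ellipticity read at 263 nm, 1 °C/min from 15–95 °C for c-KIT1. Sigmoidal Boltzmann fit. ΔTm = Tm(DNA+ligand) − Tm(DNA).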

The nature of assay [12]: Binding affinity to c-myc DNA mutant (unknown origin) up to 80 uM incubated for 30 mins by Taq DNA polymerase stop assay. In a few lines:
(§4)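 Taq polymerase stop assay. 32P-labelled primer plus 50 nM cold primer annealed to 100 nM template carrying c-MYC quadruplex or mutated c-MYC sequence. Ligand 0–80 µM, 30 min at room temperature, then 0.5 U Taq, 55 °C for 30 min. Products run on 15% denaturing PAGE and phosphorimaged. Normalised % stop product plotted against ligand concentration; IC50 is 50% stop. Two independent experiments.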

Assay [13] is described as follows: (§5) Antiproliferative activity against human HCT116 cells assessed as reduction in cell viability at 20 uM after 72 hrs by MTT assay relative to control. The class given is functional. The following applies: HCT-116, 72 h. Summed up: as §1
A short description of assay [14]: Binding affinity to c-myc G-quadruplex DNA (unknown origin) by UV-visible absorption spectroscopic analysis. Summed up:
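UV–vis titration, 225–600 nm, 10 mm cuvette. Ligand at 30 µM in 100 mM KCl, 10 mM lithium cacodylate pH 7.2 was titrated to saturation with c-MYC DNA pre-annealed in the same buffer (95 °C 5 min, slow cooling). Binding constant from a half-reciprocal fit; mean of 3 independent experiments.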

Assay [15] in a line: Binding affinity to c-myc G-quadruplex DNA (unknown origin) assessed as stabilization of preformed parallel topology up to 5 molar equivalents by circular dichroism spectroscopic analysis in absence of metal ion. Summed up:
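Ligand added from a 5 mM DMSO stock up to 5 equiv. Scanned 220–320 nm, 1.0 mm cuvette, 100 nm/min, 25 °C. Each spectrum is the average of 3 scans.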

Assay [16] deals with MDA-MB-231. Description: Antiproliferative activity against human MDA-MB-231 cells assessed as reduction in cell viability at 20 uM after 72 hrs by MTT assay relative to control. In kind it is functional. Particulars: MDA-MB-231, 72 h. In a few lines:
as §1

Assay [17] concerns A-431. Nature of the assay: Antiproliferative activity against human A431 cells assessed as reduction in cell viability at 20 uM after 72 hrs by MTT assay relative to control. The class given is functional. The following applies: A-431, 72 h. Summed up: as §1
Assay [18] in a line: Binding affinity to c-myc G-quadruplex DNA (unknown origin) incubated for 30 mins by Taq DNA polymerase stop assay. In a few lines:
as §4

A short description of assay [19]: Binding affinity to duplex DNA (unknown origin) assessed as change in melting temperature at 50 uM by circular dichroism spectroscopic analysis. In a few lines: as §3
The subject of assay [20] is HCT-116. The description is as §5. In kind it is functional. In a few lines:
as §1

A word on the inhibition: it is the percentage by which the read-out fell short of the control. The ΔTm is the change in melting temperature against a reference sample. By IC50 is commonly meant the concentration at which inhibition is half-maximal. Read a low IC50 as greater potency.

Molecules are shown by their SMILES. Calls of active or inactive are those of the source. No cut-off for these calls is given here.

On to `COc1ccc2c(c1OC)C(CC(C)=O)N(C)c1c-2ccc2cc3c(cc12)OCO3` (racemic) [listing 1 of 2 here], for which the inhibition at 15 µM amounted to 16.1% in assay [1] (Homo sapiens, MDA-MB-231, 72 h) and 28.7% in assay [2] (Homo sapiens, HCT-116, 72 h).

As to `COc1ccc2c(c1OC)C(CC(C)=O)N(C)c1c-2ccc2cc3c(cc12)OCO3` (racemic) [listing 2 of 2 here], the ΔTm in assay [3] stood at 2.6 °C; in assay [10], 1 °C. Further, the result in assay [4], in [6], in assay [8] and in assay [9] was inactive. In addition, the result in assay [5] was Active. Moreover, in assay [7], the inhibition result was “inactive”.

On to `COc1ccc2c(c1OC)C(CC(C)=O)N(C)c1c-2ccc2cc3c(cc12)OCO3` (single isomer, unassigned; (+)) [listing 1 of 2 here], for which the figures for the “inhibition (INH)” value in assay [1] and in assay [2] were 24.3% and 47.84%, respectively.

Take `COc1ccc2c(c1OC)C(CC(C)=O)N(C)c1c-2ccc2cc3c(cc12)OCO3` (single isomer, unassigned; (+)) [listing 2 of 2 here]: the outcome in assay [6], in assay [8] and in [9] was inactive. Further, in [7], the inhibition result is “inactive”.

As for `COc1ccc2c(c1OC)C(CC(C)=O)N(C)c1c-2ccc2cc3c(cc12)OCO3` (stereo in doubt) [listing 1 of 2 here], the “inhibition (INH)” value in assay [1] is listed as 20.81%; in assay [2], 36.88%.

For the compound `COc1ccc2c(c1OC)C(CC(C)=O)N(C)c1c-2ccc2cc3c(cc12)OCO3` (stereo in doubt) [listing 2 of 2 here], the outcome in assay [6], in assay [8] and in [9] was inactive. Also, the inhibition result in assay [7] was “inactive”.

As to `COc1ccc2c(c[n+](C)c3c4cc5c(cc4ccc23)OCO5)c1OC` [CHELERYTHRINE], the shift in melting temperature (ΔTm) was 19.6 °C in assay [3], 24.3 °C in [11] and 0.1 °C in [19]. The outcome in assay [4] and in assay [15] was Active. Moreover, in assay [12], the outcome was inactive. In addition, the inhibition at 20 µM in assay [13], in [16] and in [17] was 100% in each case. Further, the K in assay [14] stood at 7.35 ×10⁵ /M. The Activity entry in assay [18] is “Dose-dependent effect”. Besides, in [18], the half-maximal inhibitory concentration (IC50) worked out at 6.6 µM.

For `COc1ccc2c(c1OC)CN(C)c1c-2ccc2cc3c(cc12)OCO3` [DIHYDROCHELERYTHRINE], the ΔTm in [3] is 24 °C; in assay [11] it was 17.6 °C; in assay [19] it was -1 °C. In addition, the result in assay [4] and in assay [15] was Active. The outcome in assay [12], in assay [6], in [8] and in assay [9] was inactive. Moreover, the inhibition entry in assay [20] is “inactive”. In assay [14], this compound came in with a K of 5.5 ×10⁵ /M. The inhibition at 20 µM is 8.65% in assay [16] and 30.4% in assay [17]. Besides, the Activity entry in assay [18] is “Dose-dependent effect”. Besides, in assay [18], the IC50 amounted to 5.8 µM.

For `COc1cccc2c1C(=O)c1c(O)c3c(c(O)c1C2=O)C[C@@](O)(C(=O)CO)C[C@@H]3O[C@H]1C[C@H](N)[C@H](O)[C@H](C)O1` [DOXORUBICIN], the inhibition at 20 µM is 98% in assay [13], 92.7% in assay [16] and 98.1% in [17].

Source of the values: ChEMBL document CHEMBL3808356, “Dihydrochelerythrine and its derivatives: Synthesis and their application as potential G-quadruplex DNA stabilizing agents” (Bioorg Med Chem, 2016).
